# Assay results published in ChEMBL document CHEMBL1129335, “Synthesis and structure-activity relationships of 2-substituted D-tryptophan-containing peptidic endothelin receptor antagonists: importance of the C-2 substituent of the D-tryptophan residue for endothelin A and B receptor subtype selectivity” (J Med Chem, 1996).
# Key:
# [1] = target: T1, Endothelin receptor type B (Homo sapiens, UniProt P24530); experiment: Binding affinity towards Endothelin B receptor in human girardi heart cell membranes
# T1 sequence (P24530 whole entry): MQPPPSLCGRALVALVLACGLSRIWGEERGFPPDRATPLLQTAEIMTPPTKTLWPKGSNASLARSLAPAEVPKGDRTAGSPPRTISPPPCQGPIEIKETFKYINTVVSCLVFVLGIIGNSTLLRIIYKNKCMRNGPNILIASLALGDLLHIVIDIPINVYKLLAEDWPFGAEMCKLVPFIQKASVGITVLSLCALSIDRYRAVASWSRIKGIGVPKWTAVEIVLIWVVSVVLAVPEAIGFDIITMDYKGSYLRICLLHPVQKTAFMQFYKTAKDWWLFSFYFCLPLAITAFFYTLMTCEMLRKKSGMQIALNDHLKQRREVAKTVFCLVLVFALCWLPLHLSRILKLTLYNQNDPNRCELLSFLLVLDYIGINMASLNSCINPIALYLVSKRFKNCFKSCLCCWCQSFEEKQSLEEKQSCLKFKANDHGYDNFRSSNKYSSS
# In short: (§1)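 Membrane binding assay on human receptors. ETA came from the neuroblastoma-derived line SK-N-MC and ETB from Girardi heart cells. Inhibition was expressed as IC50.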
# [2] = target: T2, Endothelin receptor type B (Sus scrofa, UniProt P35463); experiment: Binding affinity towards endothelin B receptor in porcine cerebellum membranes; format: cell membranes, Membrane
# T2 sequence (P35463 whole entry): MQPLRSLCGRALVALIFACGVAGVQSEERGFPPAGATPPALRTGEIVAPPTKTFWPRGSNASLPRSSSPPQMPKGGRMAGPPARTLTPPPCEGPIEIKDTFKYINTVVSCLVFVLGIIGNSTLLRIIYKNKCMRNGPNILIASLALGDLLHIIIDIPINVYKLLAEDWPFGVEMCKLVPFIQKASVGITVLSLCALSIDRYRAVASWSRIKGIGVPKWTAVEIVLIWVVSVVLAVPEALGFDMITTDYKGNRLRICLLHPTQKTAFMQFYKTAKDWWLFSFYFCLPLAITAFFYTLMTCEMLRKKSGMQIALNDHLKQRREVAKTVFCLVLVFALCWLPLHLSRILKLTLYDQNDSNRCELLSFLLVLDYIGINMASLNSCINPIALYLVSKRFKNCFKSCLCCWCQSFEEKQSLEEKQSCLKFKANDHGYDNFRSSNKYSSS
# In short: (§2)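 Competitive binding in porcine membranes: aortic smooth muscle for ETA and cerebellum for ETB, run by a previously reported method. Variation was generally within 10%.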
# [3] = Inhibitory activity against ET 1 induced calcium increase in human Girardi heart cells; format: functional, cell-based
# In short: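 Intracellular Ca2+ rise in intact human Girardi heart cells was induced by ET-1, run by a reported method. Inhibition was expressed as IC50. Compounds were also applied alone at 100 µM to check for any rise in [Ca2+]i.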
# [4] = Antagonistic activity against Endothelin B receptor by BQ-3020 induced constriction in isolated rabbit pulmonary arteries; format: functional; conditions: Oryctolagus cuniculus; read-out: pA2 (converted)
# In short: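 Isolated rabbit pulmonary arteries were contracted with the ETB-selective agonist BQ-3020, following a previously reported protocol. Antagonist potency was given as pA2.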
# Endothelin-1 receptor [5] = target: T3, Endothelin-1 receptor (Homo sapiens, UniProt P25101); experiment: Binding affinity towards Endothelin A receptor in human neuroblastoma-derived cell line SK-N-MC membranes; format: cell-based; in short: as §1
# T3 sequence (P25101 whole entry): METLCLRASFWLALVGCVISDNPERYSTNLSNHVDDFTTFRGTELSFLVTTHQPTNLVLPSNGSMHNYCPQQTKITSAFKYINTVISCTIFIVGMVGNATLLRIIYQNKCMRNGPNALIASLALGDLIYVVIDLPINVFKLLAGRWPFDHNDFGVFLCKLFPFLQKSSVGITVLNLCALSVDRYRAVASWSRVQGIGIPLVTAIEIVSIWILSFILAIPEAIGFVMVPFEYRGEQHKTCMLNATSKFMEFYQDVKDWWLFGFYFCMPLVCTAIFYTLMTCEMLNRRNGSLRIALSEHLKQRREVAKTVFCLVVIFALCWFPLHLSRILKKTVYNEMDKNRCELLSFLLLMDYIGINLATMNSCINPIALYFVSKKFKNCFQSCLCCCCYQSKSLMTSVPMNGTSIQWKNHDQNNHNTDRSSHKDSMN
# [6] = target: T1, Endothelin receptor type B; experiment: Binding affinity rowards Endothelin B receptor in human girardi heart cell membranes; in short: as §1
# Endothelin-1 receptor [7] = target: T4, Endothelin-1 receptor (Sus scrofa, UniProt Q29010); experiment: Binding affinity towards endothelin A receptor in porcine aortic smooth muscle membranes.; in short: as §2
# T4 sequence (Q29010 whole entry): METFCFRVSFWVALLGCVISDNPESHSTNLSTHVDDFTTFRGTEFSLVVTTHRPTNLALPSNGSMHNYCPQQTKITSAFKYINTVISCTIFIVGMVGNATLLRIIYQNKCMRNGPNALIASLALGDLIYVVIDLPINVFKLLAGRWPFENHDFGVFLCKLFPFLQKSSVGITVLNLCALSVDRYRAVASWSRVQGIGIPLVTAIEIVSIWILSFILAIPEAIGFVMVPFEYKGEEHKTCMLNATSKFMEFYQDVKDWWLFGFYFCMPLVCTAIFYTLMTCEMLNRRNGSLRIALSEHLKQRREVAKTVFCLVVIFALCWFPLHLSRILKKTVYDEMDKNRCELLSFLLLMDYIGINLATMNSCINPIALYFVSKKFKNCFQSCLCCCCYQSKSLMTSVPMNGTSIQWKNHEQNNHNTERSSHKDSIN
# [8] = Ability to antagonize ET-A mediated vasoconstrictor activity in isolated porcine coronary arteries; format: functional; conditions: read-out: pA2 (converted)
# In short: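 Isolated porcine coronary artery rings were contracted with ET-1, an ETA-mediated response, following a reported method. Antagonism was quantified as a pA2 value.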
# [9] = Ability to antagonize ET-1 mediated constriction in rabbit pulmonary arteries; format: functional, Oryctolagus cuniculus
SMILES,IC50 [1] [nM],IC50 [2] [nM],IC50 [3] [nM],Kb [4] [nM],IC50 (Endothelin-1 receptor [5]) [nM],IC50 [6] [nM],IC50 (Endothelin-1 receptor [7]) [nM],IC50 ([1]; heart) [nM],Kb [8] [nM],pA2 [9],IC50 (Endothelin-1 receptor [5]; sk-n-mc) [nM]
CCCCC(NC(=O)[C@@H](Cc1c(C#N)[nH]c2ccccc12)NC(=O)C(NC(=O)N1[C@H](C)CCC[C@@H]1C)C(C)C)C(=O)O (stereo not given in full),5,2.3,4,3.16,2400,–,–,–,–,–,–
CCSCC(NC(=O)[C@@H](Cc1c(Br)[nH]c2ccccc12)NC(=O)C(CC(C)C)NC(=O)N1[C@H](C)CCC[C@@H]1C)C(=O)O (stereo not given in full),–,1.8,–,–,6.4,3.6,1.9,–,–,–,–
O=C(O)C[C@H]1NC(=O)[C@@H](Cc2c(Br)[nH]c3ccccc23)NC(=O)[C@H](C2CC2)NC(=O)[C@@H](C2CCCC2)NC(=O)[C@@H]2CCCN2C1=O,–,15,–,–,–,–,4.9,29,31.6,5.7,8.6
